Measurements from ChEMBL document CHEMBL3352688, “Synthesis and anti-inflammatory and pro-resolving activities of 22-OH-PD1, a monohydroxylated metabolite of protectin D1” (2014).
Calls of active or inactive are those of the source. No cut-off for these calls is given here.

Tests used:
Mus musculus [1] = assay: Anti-inflammatory activity in FVB mouse with zymosan-induced sterile peritonitis assessed as reduction in PMN infiltration in peritoneal inflammatory exudates at 10 ng, ip measured at 4 hrs dosed 10 mins before zymosan challenge by light microscopy and flow cytometry; assay type: functional
In short: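 Male FVB mice, 6–8 weeks old, were dosed i.p. with 10 ng in saline with 0.1% EtOH, then zymosan 1 mg/mouse i.p. 10 min later. Peritoneal lavage was collected at 4 h in PBS without Ca/Mg. Leukocytes were enumerated by light microscopy and flow cytometry. Mean ± SEM, n = 4 mice per treatment.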

Mus musculus [2] = assay: Anti-inflammatory activity in FVB mouse with zymosan-induced sterile peritonitis assessed as reduction in PGD2 in peritoneal inflammatory exudates at 10 ng, ip dosed 10 mins before zymosan challenge by LC-MS/MS based targeted lipid mediator metabololipidomics; assay type: functional
In short: (§1)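 Male FVB mice, 6–8 weeks old, received 10 ng i.p. in saline with 0.1% EtOH as vehicle, then zymosan 1 mg/mouse i.p. 10 min later. Peritoneal lavage was taken at 4 h in PBS without Ca/Mg. Eicosanoids were measured by LC/MS-MS after solid-phase extraction, identified with at least six diagnostic ions and quantified against linear calibration curves. Mean ± SEM, n = 4 mice per group.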

Mus musculus [3] = assay: Anti-inflammatory activity in FVB mouse with zymosan-induced sterile peritonitis assessed as reduction in PGF2alpha in peritoneal inflammatory exudates at 10 ng, ip dosed 10 mins before zymosan challenge by LC-MS/MS based targeted lipid mediator metabololipidomics; assay type: functional; in short: as §1
Mus musculus [4] = assay: Anti-inflammatory activity in FVB mouse with zymosan-induced sterile peritonitis assessed as reduction in TXB2 in peritoneal inflammatory exudates at 10 ng, ip dosed 10 mins before zymosan challenge by LC-MS/MS based targeted lipid mediator metabololipidomics; assay type: functional; in short: as §1
Homo sapiens [5] = species: Homo sapiens; assay: Inhibition of LTB4-induced cell adhesion to fibronectin in human primary PMN at 0.1 to 10 nM pre-incubated for 10 mins followed by LTB4 stimulation by flow cytometry; assay type: functional; conditions: in the assay text read “flow chamber assay with microscopy” for “flow cytometry”
In short: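 Purified human PMN were pretreated 10 min at room temperature, then stimulated with 10 nM LTB4 for 10 min at room temperature. Cells at 1 × 10^6/mL were perfused over fibronectin-coated chambers at 0.5 mL/min for 5 min. Adherent cells were counted in six random fields by imaging. Three independent experiments; paired t test versus vehicle.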

Homo sapiens [6] = species: Homo sapiens; assay: Inhibition of IL8-induced chemotaxis of human primary PMN at 0.01 to 100 nM pre-incubated for 15 mins followed by IL8 stimulation by PrestoBlue fluorescence assay
Homo sapiens [7] = species: Homo sapiens; assay: Inhibition of LTB4-induced chemotaxis of human primary PMN at 0.01 to 100 nM pre-incubated for 15 mins followed by LTB4 stimulation by PrestoBlue fluorescence assay
[8] = Inhibition of IL8-induced chemotaxis of human primary PMN at 0.01 to 100 nM pre-incubated for 15 mins followed by IL8 stimulation by PrestoBlue fluorescence assay
[9] = Inhibition of LTB4-induced chemotaxis of human primary PMN at 0.01 to 100 nM pre-incubated for 15 mins followed by LTB4 stimulation by PrestoBlue fluorescence assay

Compound	inhibition (INH) (Mus musculus [1]) [%]	inhibition (Mus musculus [2])	inhibition (Mus musculus [3])	inhibition (Mus musculus [4])	inhibition (Homo sapiens [5])	inhibition (Homo sapiens [6])	inhibition (Homo sapiens [7])	inhibition (INH) (Mus musculus [2]) [%]	inhibition (INH) (Mus musculus [3]) [%]	inhibition (INH) (Mus musculus [4]) [%]	inhibition (INH) [8] [%]	inhibition (INH) [9] [%]
CC/C=C\C[C@H](O)\C=C/C=C/C=C/[C@H](O)C/C=C\C/C=C\CCC(=O)O	54	Active	Active	Active	Active	Active	Active	–	–	–	–	–
O=C(O)CC/C=C\C/C=C\C[C@@H](O)/C=C/C=C/C=C\[C@@H](O)C/C=C\CCO	43	–	–	–	Active	–	–	27	43	48	23	19
